Source: ChEMBL document CHEMBL1275600, “Prophylactic activity of intramuscular peramivir in mice infected with a recombinant influenza A/WSN/33 (H1N1) virus containing the H274Y neuraminidase mutation” (Antimicrob Agents Chemother, 2010)
The source made the active and inactive calls. No cut-off for these calls is given here.

How the values were obtained:
Influenza A virus [1] = assay: Antiviral activity against recombinant Influenza A/WSN/33 (H1N1) virus infected in BALB/c mouse assessed as survival of mouse at 45 mg/kg, im administered as single dose; type: functional, organism-based; set-up: dose 45 mg/kg; conditions: A/WSN/1933(H1N1)
Method in brief: (§1)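 Male BALB/c mice, 6–8 weeks old and 20–25 g, were randomized by weight, 4 per cage, in groups of 12. Drug at 50 mg/ml in saline buffered to pH 3.0 was given by IM hip injection, first dose 1 h before challenge. Mice were infected intranasally under isoflurane with 8 × 10^3 PFU of cell-grown recombinant virus in 30 μl PBS. Mortality was recorded daily for 14 days.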

Influenza A virus [2] = assay: Antiviral activity against recombinant Influenza A/WSN/33 (H1N1) virus infected in BALB/c mouse assessed as survival of mouse at 90 mg/kg, im administered as single dose; type: functional, organism-based; set-up: dose 90 mg/kg; conditions: A/WSN/1933(H1N1); method in brief: as §1
Influenza A virus [3] = assay: Antiviral activity against recombinant Influenza A/WSN/33 (H1N1) virus infected in BALB/c mouse assessed as survival of mouse at 45 mg/kg, im once daily for 5 days; type: functional, organism-based; set-up: dose 45 mg/kg; conditions: A/WSN/1933(H1N1); method in brief: as §1
Mus musculus [4] = assay: Toxicity against BALB/c mouse assessed as mortality at 45 mg/kg, im once daily for 5 days measured after 14 days; type: organism-based; set-up: dose 45 mg/kg, route intramuscular; conditions: in vivo, 336 h
Method in brief: (§2)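 Uninfected male BALB/c mice, 6 per group, received IM drug at 45 mg/kg once daily for 5 days, dissolved at 50 mg/ml in pH 3.0 buffered saline, or PBS. Body weight and mortality were monitored daily for 14 days.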

Mus musculus [5] = assay: Toxicity against recombinant Influenza A/WSN/33 (H1N1) virus infected BALB/c mouse assessed as weight loss at 45 mg/kg, im once daily for 5 days measured after 14 days; type: organism-based; set-up: dose 45 mg/kg, route intramuscular; conditions: in vivo, 336 h
Method in brief: (§3)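 Male BALB/c mice, groups of 12, received IM drug at 50 mg/ml in pH 3.0 buffered saline, starting 1 h before intranasal infection with 8 × 10^3 PFU of recombinant virus. Body weight was monitored daily for 14 days. Mean weight loss was compared across regimens by one-way ANOVA, with uninfected PBS-treated mice as reference.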

Mus musculus [6] = assay: Toxicity against recombinant Influenza A/WSN/33 (H1N1) virus infected BALB/c mouse assessed as weight loss at 45 mg/kg, im administered as single dose and measured after 14 days; type: organism-based; set-up: dose 45 mg/kg, route intramuscular; conditions: in vivo, 336 h; method in brief: as §3
Mus musculus [7] = assay: Toxicity against recombinant Influenza A/WSN/33 (H1N1) virus infected BALB/c mouse assessed as weight loss at 90 mg/kg, im administered as single dose and measured after 14 days; type: organism-based; set-up: dose 90 mg/kg, route intramuscular; conditions: in vivo, 336 h; method in brief: as §3
Mus musculus [8] = assay: Toxicity against BALB/c mouse assessed as weight loss in mouse at 45 mg/kg, im once daily for 5 days measured after 14 days; type: organism-based; set-up: dose 45 mg/kg, route intramuscular; conditions: in vivo, 336 h; method in brief: as §2
Influenza A virus [9] = assay: Antiviral activity against Influenza A/WSN/33 (H1N1) virus infected in mouse assessed as survival rate at 10 mg/kg, im administered 4 days before viral challenge; type: functional; conditions: A/WSN/1933(H1N1), route intramuscular
Influenza A virus [10] = assay: Antiviral activity against Influenza A/WSN/33 (H1N1) virus infected in mouse assessed as survival rate at 10 mg/kg, po administered 4 days before viral challenge; type: functional; conditions: A/WSN/1933(H1N1)
[11] = Cmax in mouse at 30 mg/kg, im administered as single dose and measured after 30 mins; type: ADME, organism-based; set-up: dose 30 mg/kg, route intramuscular; conditions: in vivo
[12] = Cmax in mouse at 30 mg/kg, im administered as single dose and measured after 24 hrs; type: ADME, organism-based; set-up: dose 30 mg/kg, route intramuscular; conditions: in vivo
[13] = biological target: Neuraminidase (Influenza A virus (strain A/Wilson-Smith/1933 H1N1) (Influenza A virus(strain A/WS/1933 H1N1))) (UniProt P03470); conditions: Influenza A virus (A/WSN/1933(H1N1)); 10 mg/kg
Chain of Neuraminidase (Influenza A virus (strain A/Wilson-Smith/1933 H1N1) (Influenza A virus(strain A/WS/1933 H1N1))) (P03470 whole entry): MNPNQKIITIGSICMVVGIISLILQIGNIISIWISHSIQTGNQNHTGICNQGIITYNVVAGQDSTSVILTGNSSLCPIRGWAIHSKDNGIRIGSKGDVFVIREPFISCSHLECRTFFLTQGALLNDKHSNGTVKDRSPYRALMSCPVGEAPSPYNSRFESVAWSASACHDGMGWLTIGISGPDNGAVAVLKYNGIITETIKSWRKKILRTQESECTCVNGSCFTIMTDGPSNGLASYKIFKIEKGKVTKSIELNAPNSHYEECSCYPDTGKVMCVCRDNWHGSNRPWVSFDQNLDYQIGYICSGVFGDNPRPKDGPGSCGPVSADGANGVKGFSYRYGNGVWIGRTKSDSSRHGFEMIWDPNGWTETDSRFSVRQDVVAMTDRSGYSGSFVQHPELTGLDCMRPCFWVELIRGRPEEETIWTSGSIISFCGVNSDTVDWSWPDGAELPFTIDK

[14] = biological target: Neuraminidase (Influenza A virus (strain A/Wilson-Smith/1933 H1N1) (Influenza A virus(strain A/WS/1933 H1N1))) (UniProt P03470); conditions: Influenza A virus (A/WSN/1933(H1N1)); 2 to 20 mg/kg

Compound: CCC(CC)[C@H](NC(C)=O)[C@@H]1[C@H](O)[C@@H](C(=O)O)C[C@H]1NC(=N)N [PERAMIVIR ANHYDROUS]
- Activity (Influenza A virus [1]): Active
- Activity (Influenza A virus [2]): Active
- Activity (Influenza A virus [3]): Active
- Activity (Mus musculus [4]): Non-toxic
- Activity (Mus musculus [5]): Non-toxic
- Activity (Mus musculus [6]): Non-toxic
- Activity (Mus musculus [7]): Non-toxic
- Activity (Mus musculus [8]): Non-toxic
- survival at 10 mg/kg (Influenza A virus [9]): 100%
- survival at 10 mg/kg (Influenza A virus [10]): 50%
- Cmax [11]: 17700 ng/mL
- Cmax [12]: 29.3 ng/mL
- T1/2 [13]: > 24 h
- T1/2 [14]: 1.25 h
